# Bioassay records: PubChem BioAssay, Sanford-Burnham Center for Chemical Genomics
# An excerpt weighted towards active compounds, which were near 3% of everything screened.
# SENP8 block-1: blocks human SENP8 cleavage of Nedd8 substrate; Q96LD8; recombinant SENP8, Nedd8 substrate fluorescence; inhibition, % at 20 µM; hit rate 0.64% among 360,000; AID 602440; in the data active means inhibition mostly above about 40%, no sharp cut-off; inactive means mostly below about 27%
# Apaf-1 inh: inhibitors of human Apaf-1 apoptosome | O14727 | reconstituted apoptosome caspase-3 activity, DEVD-Rh110 fluorescence | inhibition, % at 20 µM | hit rate 0.71% among 330,000 | AID 489030; active means inhibition of at least 40% at 20 µM;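 further: plate controls were DMSO wells for no effect and DEVD-CHO caspase inhibitor wells for full effect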
# Target sequence (O14727 whole entry, looked up): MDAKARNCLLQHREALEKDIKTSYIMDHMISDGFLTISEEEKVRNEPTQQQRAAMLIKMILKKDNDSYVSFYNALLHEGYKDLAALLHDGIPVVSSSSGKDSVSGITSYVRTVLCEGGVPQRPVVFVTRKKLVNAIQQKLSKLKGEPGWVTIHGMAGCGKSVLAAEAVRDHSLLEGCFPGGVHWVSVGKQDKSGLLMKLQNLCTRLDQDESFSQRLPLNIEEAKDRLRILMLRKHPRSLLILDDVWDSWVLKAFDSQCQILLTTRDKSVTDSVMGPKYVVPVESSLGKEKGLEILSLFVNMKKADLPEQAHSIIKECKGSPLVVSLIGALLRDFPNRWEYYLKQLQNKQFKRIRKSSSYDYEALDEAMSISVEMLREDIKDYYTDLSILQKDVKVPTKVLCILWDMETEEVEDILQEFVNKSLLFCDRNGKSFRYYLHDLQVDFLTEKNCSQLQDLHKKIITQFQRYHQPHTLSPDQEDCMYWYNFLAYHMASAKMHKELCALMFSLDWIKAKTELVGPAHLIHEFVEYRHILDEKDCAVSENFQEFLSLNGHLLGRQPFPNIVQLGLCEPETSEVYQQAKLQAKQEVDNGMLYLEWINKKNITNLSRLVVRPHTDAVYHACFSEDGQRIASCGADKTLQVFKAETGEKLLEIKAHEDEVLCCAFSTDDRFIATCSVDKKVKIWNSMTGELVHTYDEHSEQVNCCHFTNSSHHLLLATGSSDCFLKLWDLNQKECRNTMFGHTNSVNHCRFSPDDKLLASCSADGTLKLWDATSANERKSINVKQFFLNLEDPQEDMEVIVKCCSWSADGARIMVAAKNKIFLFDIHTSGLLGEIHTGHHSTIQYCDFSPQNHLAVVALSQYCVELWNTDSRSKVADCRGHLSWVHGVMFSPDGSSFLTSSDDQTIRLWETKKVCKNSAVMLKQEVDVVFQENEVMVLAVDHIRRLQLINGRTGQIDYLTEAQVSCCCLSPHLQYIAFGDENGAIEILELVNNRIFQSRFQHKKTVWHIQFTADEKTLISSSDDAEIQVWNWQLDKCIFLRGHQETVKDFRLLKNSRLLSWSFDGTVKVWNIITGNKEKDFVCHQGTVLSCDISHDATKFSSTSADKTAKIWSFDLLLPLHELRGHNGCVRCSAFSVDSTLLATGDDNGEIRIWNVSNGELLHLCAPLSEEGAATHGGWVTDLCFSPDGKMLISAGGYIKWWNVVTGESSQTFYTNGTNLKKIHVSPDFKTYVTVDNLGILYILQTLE
#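 Material: reconstituted apoptosome with Apaf-1, cytochrome c, caspase-9, procaspase-3, dATP; medium: pH 7.5 Hepes buffer with CHAPS, BSA, DTT; also added: cytochrome c and DEVD-Rh110 substrate; timing: 30 min plus 50 min, RT; signal: Rh110 fluorescence intensity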
# SENP6 inh: blocks the human protease SENP6; Q9GZR1; Recombinant SENP6 catalytic domain, aminoluciferin luminescence; inhibition, % at 10 µM; hit rate 1.8% among 330,000; AID 2599;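 active means inhibition above about 50% at the single tested dose, limit read from the data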;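 further: plate controls were DMSO wells with enzyme for no effect and DMSO wells lacking enzyme for full effect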
# SENP8 block-2: blocks the human protease SENP8; Q96LD8; purified SENP8, Z-RLRGG-aminoluciferin cleavage, luminescence; inhibition, % at 10 µM; hit rate 1.2% among 330,000; in the data active means inhibition above about 50%
# SENP7 inh: SENP7 protease inhibition | inhibition, % at 5 µM | recombinant SENP7, Z-RLRGG-aminoluciferin luminescence, 40 min | hit rate 1.5% among 330,000;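 active means inhibition above about 50% at the single test dose, limit read from the data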;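 further: plate controls were DMSO with enzyme for no effect and no enzyme buffer wells for full effect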
# UBC13 polyUb: blocks human UBC13 polyubiquitin chain formation; P61088; TR-FRET; inhibition, % at 20 µM; hit rate 0.47% among 330,000; AID 485273; in the data active means inhibition above about 45%, passing the limit was not always enough
# Numbers without * were called inactive; i = inactive; . = not tested or not shown.
SMILES,SENP8 block-1,Apaf-1 inh,SENP6 inh,SENP8 block-2,SENP7 inh,UBC13 polyUb
CNc1nnc(-c2ccncc2)s1,-290.2,-18.7,-10.8,-2.0,-2.9,7.6
Nc1nn2c(-c3ccccc3)cc(=O)[nH]c2c1N=Nc1ccc(Br)cc1,41.4*,.,.,.,.,.
CC1=NN(c2ccccc2)C(=O)/C1=C/c1ccc[nH]1,46.5*,-138.2,-21.7,-10.5,-6.8,-35.0
COc1cc([N+](=O)[O-])cc(/C=N/NC(=O)C(C)Nc2ccccc2C)c1O (stereo not given),41.1*,6.9,3.0,0.9,-7.7,-57.5
O=C(O)CCn1nnc(-c2cccs2)n1,0.6,-4.9,-8.9,-4.8,-94.1,-11.6
Cc1cc(C=O)c(C)n1-c1ccc(NC2CCCC2)c([N+](=O)[O-])c1,41.9*,17.0,-10.2,0.4,4.9,-29.4
O=C1C=C(Nc2cccnc2)c2ccccc2C1=O,91.3*,.,.,.,.,.
Cc1cc2ncc(-c3ccc(Cl)cc3)cn2n1,2.4,-19.5,-1.4,39.3,30.1,5.0
O=C(NC1CCCCC1)c1cccc(NC(=O)c2ccccc2Cl)c1,3.4,.,.,.,.,.
Cc1[nH]n(-c2ccccc2)c(=O)c1C=Nc1ccc(S(=O)(=O)Nc2nccs2)cc1,43.6*,-2.3,1.6,-4.3,-2.2,-21.1
Cc1ccc(-c2cc(=O)c3ccccc3[nH]2)cc1,-5.7,8.2,7.3,-7.7,5.8,-3.9
O=[N+]([O-])c1ccc2c(c1Nc1ccccc1)=NC1(CCCCC1)N=2,44.6*,23.2,11.5,-4.5,6.9,-251.0
CN(C)c1ccc(NC(=O)CSc2nnc(-c3ccco3)c(-c3ccco3)n2)cc1,46.3*,20.9,30.5,7.8,4.2,-31.0
CCCCC[C@@H](C)N1C[C@H](COCc2ccccc2)Oc2cc(N3CCC[C@@H]3COC)ccc2S1(=O)=O,-159.7,.,.,.,.,.
O=C(Nc1nc2ccccc2c2nc3ccccc3n12)c1ccc(F)cc1,.,6.1,-5.1,2.8,-0.8,9.4
CCCCOc1ncnc2c1[nH]c1ccc(C)cc12,-364.5,4.5,15.8,-5.2,51.0*,10.7
COc1ccc(NC(=O)c2cc(-c3sc(NC(=O)c4ccccc4)nc3C)n(CCO)n2)cc1,-24.9,.,.,.,.,.
COC(=O)C[C@@H]1CC[C@@H](NC(C)=O)[C@@H](CO)O1,11.1,.,.,.,.,.
S=C1Nc2ccccc2CS1,18.7,.,.,.,.,.
N=C1/C(=C\c2ccc(-c3cccc(C(=O)O)c3)o2)C(=O)N=C2SC=C(c3ccccc3)N12,-80.4,14.0,79.4*,46.1,-2.6,-34.5
COC(=O)c1cccc(-c2ccc(C(c3c(C)[nH][nH]c3=O)c3c(C)[nH][nH]c3=O)o2)c1,16.8,80.6*,42.7,13.0,9.4,-53.0
Cc1nccn1CC1CCc2c(c3ccccc3n2C)C1=O (stereo not given),-5.8,-4.6,-4.2,5.5,-12.2,20.2
CCn1c2ccccc2c2cc(NC(=O)N3CCCCC3)ccc21,-475.0,.,.,.,.,.
CC(C)(C)C(=O)c1c(N)[nH]c(C(=O)c2ccccc2)c1-c1cc2ccccc2nc1Cl,-88.2,.,.,.,.,.
CC1=NN(c2nc(-c3ccc(C)cc3)cs2)C(=O)C1N=Nc1ccc2ccccc2c1 (stereo not given),54.7*,12.2,11.5,-2.4,4.9,-30.3
SMILES,SENP8 block-1,Apaf-1 inh,SENP6 inh,SENP8 block-2,SENP7 inh,UBC13 polyUb
CC1CC(C)(C)Nc2ccc(N=O)cc21 (stereo not given),45.0*,.,.,.,.,.
Oc1ccc(/C=N/Nc2nccnc2Cl)c(O)c1,-122.1,-8.1,95.9*,96.4*,100.5*,-40.8
O=C(NC(C(=O)O)c1ccccc1)c1ccccc1 (stereo not given),10.3,.,.,.,.,.
CCCCCCCc1ccc(C2NC(=S)NC3=C2C(=O)c2ccccc23)cc1 (stereo not given),.,44.1*,-10.0,-6.8,25.4,-35.1
O=C(Nc1ccc2c(c1)OCO2)c1csc([C@@H]2O[C@H](CO)[C@H](O)[C@H](O)[C@H]2O)n1,13.9,.,.,.,.,.
CSc1ccc(CN2CCC(C)(Oc3ccc(-n4ccnc4)cc3)C2)cc1 (stereo not given),16.3,.,.,.,.,.
O=C(Nc1ccc(F)c(Cl)c1)c1ccc2sc([C@@H]3O[C@H](CO)[C@H](O)[C@H](O)[C@H]3O)nc2c1,17.4,.,.,.,.,.
COC(=O)C1=C(C)N(Cc2ccccc2)C(=NCC(C)C)N[C@H]1c1ccccc1,.,27.4,3.4,0.9,7.2,44.9
COc1cc(C2Nc3cccc4cccc(c34)N2)ccc1O,38.4,29.9,14.5,5.9,7.2,-29.5
O=[N+]([O-])c1cc(C(F)(F)F)ccc1N1CCN(S(=O)(=O)c2ccc3ccccc3c2)CC1,40.0*,9.8,-10.1,-2.3,0.4,-7.9
Cc1ccc(-n2nc(C)c3c2OC(N)=C(C#N)C3c2ccco2)cc1 (stereo not given),38.9,7.7,17.1,-8.1,-2.5,-32.7
Cc1ccc(/C=C2\SC(=S)N(C3CCS(=O)(=O)C3)C2=O)o1 (stereo not given),55.6*,6.0,23.1,-6.0,11.3,-30.5
CCS(=O)(=O)c1ccc2oc(Nc3ccccc3Br)nc2c1,0.8,0.2,91.5*,86.9*,95.1*,-3.5
COc1c(Cl)c(=O)oc2ccc(Cl)cc12,-94.4,.,.,.,.,.
O=[N+]([O-])c1ccc(N=Nc2ccc(O)c3ccccc23)cc1,44.9*,.,.,.,.,.
COc1ccc(CNc2nc3ccccc3n2C)c(OC)c1,5.2,-3.0,40.3,60.5*,61.0*,-13.5
O=C(C(=O)c1ccc(O)cc1)c1ccccc1,18.1,0.6,-30.7,0.7,10.1,-1.9
Brc1ccc(-c2nnc(-c3ccco3)o2)cc1,-207.5,-3.3,80.8*,66.2*,60.2*,4.4
CCC(Oc1ccccc1)C(=O)NC1C(=O)N2C1SC(C)(C)C2C(=O)O (stereo not given),15.0,0.3,19.1,-1.2,61.4*,-7.3
NC(=O)c1ccccc1NC(=O)/C=C/c1ccccc1,-86.0,-3.4,65.6*,21.9,40.1,-12.6
CCOc1ccc(NC(=O)c2cc3ccccc3cc2O)cc1,-26.5,5.1,45.3,23.2,67.7*,1.6
Cc1nc2nc(-c3ccc(Cl)cc3)cn2nc1C,-499.7,3.5,69.2*,62.4*,-6.3,6.7
N#Cc1ccc(C23CC4(C2)[C@H](CN(CC2CCCCC2)[C@@H]4c2ccccc2)C3c2ccccc2)cc1 (stereo not given in full),4.3,21.9,-24.7,-5.4,-4.1,-24.4
C#Cc1ccc(NC(=O)C2(C)CCN2C(=O)CC(c2ccccc2)c2ccccc2)cc1 (stereo not given),14.3,.,.,.,.,.
C#CCOCCOCCOCCNc1nc(N2CCN(C(=O)[C@H](CCCCN)n3cc([C@@H](N)CO)nn3)CC2)nc(N2CCN(C(=O)[C@H](Cc3cc4ccccc4[nH]3)n3cc([C@@H](N)Cc4ccc(O)cc4)nn3)CC2)n1,.,55.3*,3.9,6.7,-9.3,105.8*
Nc1nn(-c2ccccc2)c(N)c1N=Nc1cccc(F)c1,22.1,15.5,17.0,-11.2,-4.4,-13.2
CC(C)(C)NCc1cc(Cl)ccc1OCc1cccs1,17.9,0.3,7.6,5.0,12.9,2.5
